Key:
[1] = tested on: Acinetobacter baumannii; assay: Antibacterial activity against multidrug resistant Acinetobacter baumannii 2208 (ATCC 19606) assessed as reduction in bacterial growth incubated for 6 to 8 hrs; format: functional
Summary of the method: (§1)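 Broth proliferation assay. S. aureus and MRSA grown in ATCC Medium 18, other pathogens in Brain Heart Infusion. Stagnant incubation at 37°C under breathable seal. OD600 read at mid-log (6-8 h) and corrected with bacteria-free baseline plates. EC50 by variable-slope nonlinear fit, at least triplicate.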

[2] = tested on: Pseudomonas aeruginosa; assay: Antibacterial activity against multidrug resistant Pseudomonas aeruginosa NCTC 10332 (ATCC 10145) assessed as reduction in bacterial growth incubated for 6 to 8 hrs; format: functional, organism-based; summary of the method: as §1
[3] = tested on: Enterococcus faecium; assay: Antibacterial activity against multidrug resistant Enterococcus faecium NCTC 7171 (ATCC 19434) assessed as reduction in bacterial growth incubated for 6 to 8 hrs; format: functional, organism-based; summary of the method: as §1
[4] = tested on: Staphylococcus aureus; assay: Antibacterial activity against methicillin resistant Staphylococcus aureus subsp. aureus HPV107 (ATCC BAA-44) assessed as reduction in bacterial growth incubated for 6 to 8 hrs; format: functional, organism-based; summary of the method: as §1
[5] = tested on: Staphylococcus aureus; assay: Antibacterial activity against methicillin susceptible Staphylococcus aureus subsp. aureus Seattle 1945 (ATCC 25923) assessed as reduction in bacterial growth incubated for 6 to 8 hrs
[6] = tested on: Enterobacter cloacae; assay: Antibacterial activity against multidrug resistant Enterobacter cloacae subsp. cloacae CDC 442-68 (ATCC 13047) assessed as reduction in bacterial growth incubated for 6 to 8 hrs; format: functional, organism-based; summary of the method: as §1
[7] = tested on: Klebsiella pneumoniae subsp. pneumoniae; assay: Antibacterial activity against multidrug resistant Klebsiella pneumoniae subsp. pneumoniae NCTC 9633 (ATCC 13883) assessed as reduction in bacterial growth incubated for 6 to 8 hrs; format: functional, organism-based; summary of the method: as §1
[8] = molecular target: T1, E. coli GroEL/ES (Escherichia coli, UniProt P0A6F5); assay: Inhibition of Escherichia coli GroEL/GroES using Escherichia coli GroEL expressed in Escherichia coli DH5alpha cells and Escherichia coli GroES expressed in Escherichia coli BL21(DE3) cells assessed as reduction in native refolded rhodanese-mediated thiocyanate production by micro plate reader analysis
T1 sequence (P0A6F5 whole entry, looked up): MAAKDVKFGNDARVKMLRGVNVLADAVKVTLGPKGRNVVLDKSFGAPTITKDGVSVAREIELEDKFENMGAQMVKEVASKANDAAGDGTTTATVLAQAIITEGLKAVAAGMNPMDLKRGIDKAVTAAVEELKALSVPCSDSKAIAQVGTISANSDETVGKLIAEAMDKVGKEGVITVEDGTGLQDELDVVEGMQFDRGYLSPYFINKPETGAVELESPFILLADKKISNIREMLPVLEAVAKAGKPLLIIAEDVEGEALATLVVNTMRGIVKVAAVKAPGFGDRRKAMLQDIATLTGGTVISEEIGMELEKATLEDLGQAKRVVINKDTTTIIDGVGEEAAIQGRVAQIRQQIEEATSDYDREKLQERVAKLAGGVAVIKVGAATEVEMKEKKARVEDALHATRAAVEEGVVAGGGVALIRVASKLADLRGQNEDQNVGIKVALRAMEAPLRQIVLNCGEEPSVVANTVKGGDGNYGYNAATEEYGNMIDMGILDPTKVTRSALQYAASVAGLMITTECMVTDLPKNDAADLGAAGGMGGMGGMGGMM

[9] = molecular target: T1, E. coli GroEL/ES; assay: Inhibition of Escherichia coli GroEL/GroES using Escherichia coli GroEL expressed in Escherichia coli DH5alpha cells and Escherichia coli GroES expressed in Escherichia coli BL21(DE3) cells assessed as reduction in pig heart native refolded MDH-mediated NADH production by micro plate reader analysis
Summary of the method: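 Native MDH counter-screen. GroEL/ES-dMDH refolding run 60 min at 37°C, then EDTA-quenched without compound. IC50 averaged from at least triplicate.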

[10] = tested on: Escherichia coli; assay: Antibacterial activity against Escherichia coli DH5alpha assessed as reduction in bacterial growth incubated for 6 to 8 hrs; format: functional, organism-based; conditions: DH5[alpha]
[11] = tested on: HEK293; assay: Cytotoxicity against HEK293 cells assessed as reduction in cell viability after 48 hrs by alamar blue assay; format: cell-based; conditions: Homo sapiens, HEK293, 48 h
[12] = molecular target: T2, HSP60/HSP10 (Homo sapiens, UniProt P10809); assay: Inhibition of human HSP60/HSP10 expressed in Escherichia coli Rosetta2(DE3) cells assessed as inhibition of denatured pig heart MDH refolding by measuring reduction in NADH production incubated for 60 mins by micro plate reader analysis
T2 sequence (P10809 whole entry): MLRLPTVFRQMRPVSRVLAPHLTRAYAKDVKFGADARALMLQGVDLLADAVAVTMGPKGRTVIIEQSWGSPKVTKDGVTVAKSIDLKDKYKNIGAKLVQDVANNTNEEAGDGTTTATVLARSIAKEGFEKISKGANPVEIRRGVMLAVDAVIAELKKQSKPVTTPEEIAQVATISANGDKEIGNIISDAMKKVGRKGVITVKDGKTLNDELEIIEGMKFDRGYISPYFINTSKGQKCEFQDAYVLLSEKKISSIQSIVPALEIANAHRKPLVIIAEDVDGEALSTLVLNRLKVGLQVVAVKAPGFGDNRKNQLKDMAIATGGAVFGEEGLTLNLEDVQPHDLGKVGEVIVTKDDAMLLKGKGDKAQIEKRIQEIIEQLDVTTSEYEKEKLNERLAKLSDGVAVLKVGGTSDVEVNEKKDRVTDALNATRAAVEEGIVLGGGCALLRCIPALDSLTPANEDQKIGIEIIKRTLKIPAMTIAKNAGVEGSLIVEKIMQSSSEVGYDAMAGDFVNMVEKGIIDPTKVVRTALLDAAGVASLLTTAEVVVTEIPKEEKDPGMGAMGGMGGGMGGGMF
T2 sequence (P61604 whole entry, further chain): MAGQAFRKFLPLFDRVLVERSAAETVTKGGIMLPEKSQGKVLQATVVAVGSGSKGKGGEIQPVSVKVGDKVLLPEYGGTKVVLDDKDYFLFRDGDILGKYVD
Summary of the method: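 Pig heart MDH was denatured in guanidine-HCl (dMDH) and complexed with HSP60, then HSP10, in Tris pH 7.4/KCl/MgCl2/DTT buffer. EDTA quench (100 mM final); refolded MDH activity was followed with mesoxalate/NADH at 340 nm.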

[13] = molecular target: T2, HSP60/HSP10; assay: Inhibition of human HSP60/HSP10 expressed in Escherichia coli Rosetta2(DE3) cells assessed as reduction in denatured pig heart MDH ATPase activity by malachite green dye based assay
[14] = molecular target: T1, E. coli GroEL/ES; assay: (§2) Inhibition of Escherichia coli GroEL/GroES using Escherichia coli GroEL expressed in Escherichia coli DH5alpha cells and Escherichia coli GroES expressed in Escherichia coli BL21(DE3) cells assessed as inhibition of denatured pig heart MDH refolding by measuring reduction in NADH production incubated for 60 mins by micro plate reader analysis
Summary of the method: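 Denatured MDH (guanidine-HCl/DTT, 30 min RT) bound to GroEL with GroES in Tris pH 7.4, KCl, MgCl2, DTT buffer. 60 min at 37°C, EDTA quench to 100 mM. Refolded MDH activity read with mesoxalate/NADH at 340 nm. Log-averaged IC50 from replicates.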

[15] = Cytotoxicity against human THLE3 cells assessed as reduction in cell viability after 48 hrs by alamar blue assay; format: cell-based; conditions: THLE3, 48 h
[16] = tested on: Escherichia coli; assay: Antibacterial activity against Escherichia coli SM101 assessed as reduction in bacterial growth incubated for 12 hrs by UV-Vis spectrophotometric analysis; format: functional, organism-based; conditions: SM101, 12 h
[17] = molecular target: T1, E. coli GroEL/ES; assay: as §2, with “rhodanese” for “pig heart MDH”, “thiocyanate” for “NADH”
Summary of the method: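 Urea-denatured rhodanese bound to GroEL/GroES in folding buffer containing thiosulfate. After 60 min at 37°C, thiocyanate reaction (KCN, thiosulfate, phosphate) run, then formaldehyde quench and ferric nitrate added. Fe(SCN)3 read at 460 nm after 15 min RT, with protein-free baseline plates.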

[18] = tested on: Escherichia coli; assay: Antibacterial activity against acrB-deficient Escherichia coli MC4100 assessed as reduction in bacterial growth incubated for 6 to 8 hrs; format: functional, organism-based
[19] = tested on: Bacillus subtilis; assay: Antibacterial activity against Bacillus subtilis 168 assessed as reduction in bacterial growth incubated for 6 to 8 hrs; format: functional, organism-based; conditions: subsp. subtilis str. 168

Structure (SMILES)	EC50 [1]	EC50 [2]	EC50 [3]	EC50 [4]	EC50 [5]	EC50 [6]	EC50 [7]	IC50 [8]	IC50 [9]	EC50 [10]	EC50 [11]	IC50 [12]	IC50 [13]	IC50 [14]	EC50 [15]	EC50 [16]	IC50 [17]	EC50 [18]	EC50 [19]
NC[C@H]1O[C@H](O[C@H]2[C@H](O)[C@@H](O[C@H]3O[C@H](CO)[C@@H](O)[C@H](N)[C@H]3O)[C@H](N)C[C@@H]2N)[C@H](O)[C@@H](O)[C@@H]1O [KANAMYCIN]	16 µM	25 µM	> 100 µM	> 100 µM	8.2 µM	37 µM	45 µM												
CNC(=O)Nc1ccc2nc(-c3ccco3)c(-c3ccco3)nc2c1	> 100 µM	> 100 µM	> 100 µM	94 µM	> 100 µM	> 100 µM	> 100 µM	2.5 µM	> 62.5 µM	> 100 µM	> 100 µM	7.4 µM	> 250 µM	3 µM	> 100 µM	> 100 µM	2.5 µM	> 100 µM	> 100 µM
CCCCCCCCCC(=O)N[C@@H](Cc1c[nH]c2ccccc12)C(=O)N[C@@H](CC(N)=O)C(=O)N[C@@H](CC(=O)O)C(=O)N[C@@H]1C(=O)NCC(=O)N[C@@H](CCCN)C(=O)N[C@@H](CC(=O)O)C(=O)N[C@H](C)C(=O)N[C@@H](CC(=O)O)C(=O)NCC(=O)N[C@H](CO)C(=O)N[C@@H]([C@H](C)CC(=O)O)C(=O)N[C@@H](CC(=O)c2ccccc2N)C(=O)O[C@@H]1C [DAPTOMYCIN]	> 100 µM	> 100 µM	33 µM	5.7 µM	5.7 µM	> 100 µM	> 100 µM												
COc1cccc(/C=C2/SC(=S)N(CCC(=O)Nc3ccc(O)cc3)C2=O)c1	> 100 µM	> 100 µM	> 100 µM	> 100 µM	80 µM	> 100 µM	> 100 µM	12 µM	> 62.5 µM	> 100 µM	> 100 µM	13 µM	> 250 µM	4.7 µM	> 100 µM	> 100 µM	9.6 µM	> 100 µM	> 100 µM
O=C(Nc1ccc2nc(-c3ccco3)c(-c3ccco3)nc2c1)N1CCCC1	> 100 µM	> 100 µM	> 100 µM	> 100 µM	> 100 µM	> 100 µM	> 100 µM	2.1 µM	> 62.5 µM	> 100 µM	> 100 µM	13 µM	> 250 µM	4.7 µM	> 100 µM	> 100 µM	2.4 µM	> 100 µM	> 100 µM
CN(C)c1ccc(O)c2c1C[C@H]1C[C@H]3[C@H](N(C)C)C(O)=C(C(N)=O)C(=O)[C@@]3(O)C(O)=C1C2=O [MINOCYCLINE]	< 0.05 µM	2.4 µM	< 0.05 µM	0.35 µM	< 0.05 µM	1.5 µM	0.7 µM												
O=C(NCCO)Nc1ccc2nc(-c3ccco3)c(-c3ccco3)nc2c1	> 100 µM	> 100 µM	> 100 µM	> 100 µM	> 100 µM	> 100 µM	> 100 µM	1.4 µM	> 62.5 µM	> 100 µM	> 100 µM	15 µM	> 250 µM	6.5 µM	> 100 µM	> 100 µM	2.6 µM	> 100 µM	> 100 µM
CO[C@H]1/C=C/O[C@@]2(C)Oc3c(C)c(O)c4c(O)c(c(/C=N/N5CCN(C)CC5)c(O)c4c3C2=O)NC(=O)/C(C)=C\C=C\[C@H](C)[C@H](O)[C@@H](C)[C@@H](O)[C@@H](C)[C@H](OC(C)=O)[C@@H]1C [RIFAMPIN]	0.47 µM	5.2 µM	1.2 µM	0.15 µM	< 0.05 µM	6.2 µM	5.4 µM												
O=c1c([N+](=O)[O-])c(Cl)c2ccccc2n1Cc1ccccc1	> 100 µM	> 100 µM	> 100 µM	21 µM	> 100 µM	> 100 µM	> 100 µM	> 100 µM	> 62.5 µM	> 100 µM	17 µM	2.8 µM	> 250 µM	5.4 µM	3.6 µM	> 100 µM	22 µM	> 100 µM	2.8 µM
CC(=O)c1cc2c(cc1NC(=O)c1ccccc1Br)OCCO2	> 100 µM	> 100 µM	> 100 µM	> 100 µM	> 100 µM	> 100 µM	> 100 µM		> 62.5 µM	> 100 µM	> 100 µM	> 100 µM	> 250 µM		> 100 µM	> 100 µM		> 100 µM	> 100 µM
COc1ccc(C(=O)N/N=C/c2ccc(O)c3ncccc23)cc1	32 µM	> 100 µM	> 100 µM	56 µM	> 100 µM	> 100 µM	95 µM	52 µM	> 62.5 µM	> 100 µM	7.7 µM	> 100 µM	> 250 µM	31 µM	15 µM	19 µM	18 µM	> 100 µM	83 µM
CC1(C)S[C@@H]2[C@H](NC(=O)[C@H](N)c3ccccc3)C(=O)N2[C@H]1C(=O)O [AMPICILLIN]	2.5 µM	27 µM	0.63 µM	76 µM	0.059 µM	> 100 µM	89 µM												
COc1cc(/C=C2/C(=N)N3N=C(CC(C)C)SC3=NC2=O)ccc1OC(=O)c1ccc(F)cc1	> 100 µM	> 100 µM	> 100 µM	> 100 µM	> 100 µM	> 100 µM	> 100 µM		> 62.5 µM	> 100 µM	> 100 µM	26 µM	> 250 µM	24 µM	> 100 µM	25 µM	25 µM	> 100 µM	13 µM
O=C(N[C@H](CO)[C@H](O)c1ccc([N+](=O)[O-])cc1)C(Cl)Cl [CHLORAMPHENICOL]	65 µM	16 µM	2.1 µM	2.3 µM	2.2 µM	2.2 µM	1.4 µM												
CN[C@@H]1[C@H](O[C@H]2[C@H](O[C@H]3[C@H](O)[C@@H](O)[C@H](N=C(N)N)[C@@H](O)[C@@H]3N=C(N)N)O[C@@H](C)[C@]2(O)C=O)O[C@@H](CO)[C@H](O)[C@H]1O [STREPTOMYCIN]	> 100 µM	2.9 µM	50 µM	> 100 µM	3.6 µM	> 100 µM	3.4 µM												
